In ChEMBL document CHEMBL2021842, “COMPARE analysis of the toxicity of an iminoquinone derivative of the imidazo[5,4-f]benzimidazoles with NAD(P)H:quinone oxidoreductase 1 (NQO1) activity and computational docking of quinones as NQO1 substrates” (Bioorg Med Chem, 2012):

Legend:
Format in all cases: functional
RXF 393 = assay: Growth inhibition of human RXF393 cells
Outline: (§1)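 Part of the NCI DTP 60-cell-line panel. After the single-dose stage, cells were tested at five doses. Read-out is the GI50, the concentration giving 50% inhibition of cell growth, derived for each cell line.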

M14 = assay: Growth inhibition of human M14 cells
Outline: (§2)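 NCI DTP 60-cell-line screen, second stage: five-dose testing across the human tumour panel. GI₅₀ taken as the concentration needed to inhibit cell growth by 50% in each cell line.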

SF-268 = assay: Growth inhibition of human SF268 cells; outline: as §1
HOP-62 = assay: Growth inhibition of human HOP62 cells; outline: as §2
HL-60(TB) = assay: Growth inhibition of human HL-60(TB) cells
Outline: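 NCI DTP NCI-60 screen, second stage: five-dose testing across 60 human tumour cell lines from nine tissue types. GI50 is the concentration that inhibits cell growth by 50%, obtained for each cell line.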

MDA-MB-468 = assay: Growth inhibition of human MDA-MB-468 cells; outline: as §1
HOP-92 = assay: Growth inhibition of human HOP92 cells; outline: as §2
NCI-H460 = assay: Growth inhibition of human NCI-H460 cells; outline: as §1
BT-549 = assay: Growth inhibition of human BT549 cells assessed as cell growth at 10 uM relative to untreated control; details: read-out: Activity
Outline: (§3)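 NCI DTP 60-cell-line screen, first stage: a single 10 µM dose of compound given to the human tumour panel. Result reported as percent growth relative to control, on a mean growth graph.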

PC-3 = assay: Growth inhibition of human PC3 cells; outline: as §1
OVCAR-3 = assay: Growth inhibition of human OVCAR3 cells; outline: as §1
786-0 = assay: Growth inhibition of human 786-0 cells; outline: as §2
HCT-116 = assay: Growth inhibition of human HCT116 cells; outline: as §2
LOX IMVI = assay: Growth inhibition of human LOXIMVI cells; outline: as §2
ACHN = assay: Growth inhibition of human ACHN cells; outline: as §2
IGROV-1 [1] = assay: Growth inhibition of human IGROV1 cells; outline: as §2
NCI-H322M = assay: Growth inhibition of human NCI-H322M cells; outline: as §1
A549 = assay: Growth inhibition of human A549 cells; outline: as §2
COLO 205 = assay: Growth inhibition of human COLO205 cells; outline: as §2
SN12C = assay: Growth inhibition of human SN12C cells
Outline: (§4)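 This is the second, five-dose stage of the NCI DTP 60-cell-line screen. GI50 is the concentration that inhibits cell growth by 50%, derived for each cell line.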

SR = assay: Growth inhibition of human SR cells; outline: as §4
MOLT-4 = assay: Growth inhibition of human MOLT4 cells; outline: as §1
SW-620 = assay: Growth inhibition of human SW620 cells; outline: as §4
NCI-H23 = assay: Growth inhibition of human NCI-H23 cells; outline: as §1
NCI-H522 = assay: Growth inhibition of human NCI-H522 cells; outline: as §1
Malme-3M = assay: Growth inhibition of human MALME-3M cells assessed as cell growth at 10 uM relative to untreated control; details: read-out: Activity; outline: as §3
IGROV-1 [2] = assay: Growth inhibition of human IGROV1 cells assessed as cell growth at 10 uM relative to untreated control; details: read-out: Activity; outline: as §3

N=C1c2nc3n(c2C(=O)c2nc4n(c21)CCCC4)CCCC3
GI50 (RXF 393): 16.6 µM
GI50 (M14): 1.78 µM
GI50 (SF-268): 8.51 µM
GI50 (HOP-62): 2.45 µM
GI50 (HL-60(TB)): 23.4 µM
GI50 (MDA-MB-468): 14.8 µM
GI50 (HOP-92): 43.7 µM
GI50 (NCI-H460): 1.62 µM
growth at 10 µM (BT-549): -37.2%
GI50 (PC-3): 100 µM
GI50 (OVCAR-3): 20.4 µM
GI50 (786-0): 44.7 µM
GI50 (HCT-116): 19.5 µM
GI50 (LOX IMVI): 0.562 µM
GI50 (ACHN): 30.9 µM
GI50 (IGROV-1 [1]): 42.7 µM
GI50 (NCI-H322M): 1.7 µM
GI50 (A549): 2.04 µM
GI50 (COLO 205): 1.86 µM
GI50 (SN12C): 1.7 µM
GI50 (SR): 8.51 µM
GI50 (MOLT-4): 38.9 µM
GI50 (SW-620): 3.72 µM
GI50 (NCI-H23): 1.38 µM
GI50 (NCI-H522): 4.57 µM

O=C1c2nc3n(c2C(=O)c2nc4n(c21)CCCC4)CCCC3
growth at 10 µM (Malme-3M): 79.6%
growth at 10 µM (IGROV-1 [2]): 107%
